ROMK primary – human ROMK K+ channel modulation, primary screen; P48048; Tet-inducible ROMK, thallium flux fluorescence; actives lie on both sides; B-score at 10 µM; hit rate 2% among 130,000; AID 1918;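 active means signal ratio slope over the read window, or its plate-corrected B-score, at least 3 SD from the plate mean, either direction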;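 further: B-score of the F/F0 ratio slope over 7 to 12 s after thallium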
KCC2 mod – KCC2 (human) Cl- transport modulation; B-score of Tl+ flux slope (higher = more flux/activation; lower = inhibition) at 10 µM; KCC2 cells, thallium flux FluoZin-2 fluorescence; Q9H2X9; hit rate 2.2% among 190,000;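 active means thallium flux slope and its plate-corrected score both differing from the plate sample mean at a set confidence after two filtering rounds, in either direction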;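 further: slope of fluorescence scaled to starting intensity during 10 to 20 s after thallium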
Diaphorase act – counter-screen for diaphorase-based assays: diaphorase activators and chemical reducers; Diaphorase/resazurin coupled assay, resorufin fluorescence, 16 min; stronger effect = higher value; 1 = vehicle wells, 0 = NADH-free wells; activation factor at 20 µM; hit rate 0.005% among 190,000; AID 1229;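 active means diaphorase activity raised at least twofold by the compound at 20 µM; inactive means activation factor below 2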
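Measured by – red resorufin fluorescence at 544/590 nm excitation/emission · Test system – Clostridium kluyveri diaphorase, purified enzyme · Incubation – reaction time 16 min, room temperature · Buffer or medium – 50 mM HEPES pH 7.4 with 4.542 mM MgCl2, 0.005% Tween 20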
Diaphorase inh – inhibits diaphorase or chemically oxidizes, flagging diaphorase assay artifacts. AID 1217. diaphorase resazurin-to-resorufin fluorescence, NADH, 16 min; bacterial (C. kluyveri) enzyme, not human. hit rate 0.69% among 190,000. inhibition, % at 20 µM;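 active means primary screen inhibition at 20 µM above a set limit, cut at about 50% in these data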
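System: Diaphorase enzyme from Clostridium kluyveri | Amount: Enzyme working solution with 0.14 U/mL diaphorase | Benchmarks: No-NADH positive control and DMSO neutral control | Signal: Fluorescence of resorufin formed from resazurin, Ex 544/Em 590 nm | Schedule: 16-min room-temperature incubation before reading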
Lmaj promast – Leishmania major promastigote growth inhibition; Leishmania major promastigotes, resazurin fluorescence viability; inhibition, % at 10 µM; hit rate 9% among 200,000; in the data active means inhibition above about 50%;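 further: promastigotes grown with compound for 44 hours at 28 °C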
WT yeast gro inh – growth inhibition of WT yeast, mitochondrial fusion screen; mitochondrial fusion phenotypic screen, WT strain; inhibition, % at 10 µM; hit rate 2.1% among 190,000; in the data active means inhibition above about 58%; tested in S. cerevisiae
Numbers stand for hits; n = inactive; x = no result given. A selection: hits, their analogues and other compounds. The true share with any hit is near 12%.

SMILES	ROMK primary	KCC2 mod	Diaphorase act	Diaphorase inh	Lmaj promast	WT yeast gro inh
Cc1ccc2nc(NC(=O)c3ccco3)sc2c1	n	n	n	n	n	n
O=C(O)COc1ccccc1/C=N/NC(=O)c1cc(-c2ccc(F)cc2)nc2ccccc12	n	n	n	n	n	n
O=C(N/N=C/c1ccc([N+](=O)[O-])o1)c1cc2ccccc2o1	n	n	x	x	x	x
CCOC(=O)c1c(NC(=S)NCC2CCCO2)sc(C)c1C (stereo not drawn)	3.5	25	n	n	n	n
C/C(=N\Nc1nc(N2CCCCC2)nc(N2CCOCC2)n1)c1ccccc1O	n	n	n	n	n	n
O=C1C(Nc2ccc(O)cc2)=C/C(=N/S(=O)(=O)c2cccs2)c2ccccc21	n	n	n	n	100.4	n
Oc1c(C(Nc2ccccn2)c2ccccn2)ccc2cccnc12 (stereo not drawn)	x	n	n	n	100	n
COc1ccc(NC(=O)Cc2coc3ccc4ccccc4c23)cc1S(=O)(=O)N1CCOCC1	x	n	n	n	78	n
CC1CCN(CCCCOc2ccccc2[N+](=O)[O-])CC1	x	x	n	n	90	n
Cc1cccc(N2CCN(C(=O)c3cc4n(n3)C(C(F)(F)F)CC(c3ccco3)N4)CC2)c1C (stereo not drawn)	n	n	n	n	67.5	60.8
COc1cccc(C(=O)N2CCN(C(=O)c3cccc(F)c3)CC2)c1	x	n	n	n	n	n
Cc1ccc2c(c1)COc1c3ccc(C(=O)N4CCOCC4)cc3nn1-2	x	n	x	x	x	x
COc1ccccc1OCCC(=O)OCC(=O)Nc1ccc(Br)cc1F	n	n	n	n	n	n
C/C(=N\NC(=S)NCCc1ccccc1)c1cccs1	n	8.6	n	n	n	n
c1ccc2[nH]c3cc4ncnc4cc3nc2c1	x	n	n	55.4	98.6	n
COc1ccc(C(=O)NC(=S)Nc2cccc(Cl)c2N2CCOCC2)cc1[N+](=O)[O-]	x	x	n	n	n	n
OC1(c2cccc(C(F)(F)F)c2)CCN(c2ncnc3c2[nH]c2ccc(F)cc23)CC1	x	x	n	n	88	n

Compound activity from PubChem.
